ChEMBL document CHEMBL4052618, “Design, synthesis, SAR discussion, in vitro and in vivo evaluation of novel selective EGFR modulator to inhibit L858R/T790M double mutants” (Eur J Med Chem, 2017)
pIC50: −log10 of the molar value.

Assays:
[1] = target: Calcium/calmodulin-dependent protein kinase type II subunit beta (Homo sapiens) (UniProt Q13554); test: Inhibition of CAMK2B (unknown origin) at 1 uM relative to control
[2] = target: Insulin-like growth factor 1 receptor (Homo sapiens) (UniProt P08069); test: Inhibition of IGF1R (unknown origin) at 1 uM relative to control
[3] = Intrinsic clearance in dog liver microsomes; type: ADME, Canis lupus familiaris, microsome; settings: read-out: CLH
Mus musculus = test: Toxicity in nude C.B-17 SCID mouse model xenografted with human NCI-H1975 cells assessed as mortality at 5 to 20 mg/kg, ig for 18 days; type: organism-based; settings: in vivo, po, 432 h
How it was run: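 H1975 xenografts were set up by subcutaneous inoculation of 5 × 10^6 cells into C.B-17 SCID mice. At a mean tumor volume of 100-150 mm3, mice were randomized into groups of n = 9. They were dosed intragastrically once daily for 18 days at 5, 10 or 20 mg/kg, given as 0.1 mL/10 g body weight. The control group received PBS, and tumors were caliper-measured twice weekly.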

[4] = target: Inhibitor of nuclear factor kappa-B kinase subunit beta (Homo sapiens) (UniProt O14920); test: Inhibition of IKBKB (unknown origin) at 1 uM relative to control
[5] = target: Serine/threonine-protein kinase Nek2 (Homo sapiens) (UniProt P51955); test: Inhibition of NEK2 (unknown origin) at 1 uM relative to control
[6] = target: Tyrosine-protein kinase TXK (Homo sapiens) (UniProt P42681); test: Inhibition of TXK (unknown origin) at 1 uM relative to control
[7] = target: Tyrosine-protein kinase SYK (Homo sapiens) (UniProt P43405); test: Inhibition of SYK (unknown origin) at 1 uM relative to control
[8] = target: Activated CDC42 kinase 1 (Homo sapiens) (UniProt Q07912); test: Inhibition of TNK2 (unknown origin) at 1 uM relative to control
[9] = Intrinsic clearance in rat liver microsomes; type: ADME, microsome; settings: read-out: CLH
[10] = target: cAMP-dependent protein kinase catalytic subunit alpha (Homo sapiens) (UniProt P17612); test: Inhibition of PRKACA (unknown origin) at 1 uM relative to control
[11] = target: Casein kinase I isoform alpha (Homo sapiens) (UniProt P48729); test: Inhibition of CSNK1A1 (unknown origin) at 1 uM relative to control
[12] = target: Tyrosine-protein kinase BTK (Homo sapiens) (UniProt Q06187); test: Inhibition of BTK (unknown origin) at 1 uM relative to control
[13] = target: Receptor-type tyrosine-protein kinase FLT3 (Homo sapiens) (UniProt P36888); test: Inhibition of FLT3 (unknown origin) at 1 uM relative to control
[14] = target: Fibroblast growth factor receptor 3 (Homo sapiens) (UniProt P22607); test: Inhibition of FGFR3 (unknown origin) at 1 uM relative to control
[15] = Tmax in Sprague-Dawley rat at 10 mg/kg, po administered via gavage by LC-MS/MS analysis; type: ADME, organism-based; settings: in vivo
How it was run: (§1)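 Male Sprague-Dawley rats (200-240 g) received 1 mg/kg by tail-vein injection in 2% DMSO, 20% PEG400 and 78% buffered saline, or 10 mg/kg by oral gavage in 0.5% methylcellulose. Orbital sinus blood was drawn into heparinized tubes at 2, 5, 15 and 30 min and at 1, 2, 4, 8, 12 and 24 h, then centrifuged. Plasma was measured by LC/MS/MS in SRM mode, with non-compartmental analysis.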

[16] = target: Protein kinase C gamma type (Homo sapiens) (UniProt P05129); test: Inhibition of PRKCG (unknown origin) at 1 uM relative to control
[17] = target: Mast/stem cell growth factor receptor Kit (Homo sapiens) (UniProt P10721); test: Inhibition of KIT (unknown origin) at 1 uM relative to control
[18] = target: Tyrosine-protein kinase Fes/Fps (Homo sapiens) (UniProt P07332); test: Inhibition of FES (FPS) (unknown origin) at 1 uM relative to control
NCI-H1975 [19] = test: In vivo anti tumor activity against human NCI-H1975 cells xenografted in nude C.B-17 SCID mouse model assessed as tumor volume at 20 mg/kg, ig for 18 days measured twice a week (reference value: 948.05 mm3); type: functional
[20] = target: Protein kinase C alpha type (Homo sapiens) (UniProt P17252); test: Inhibition of PRKCA (unknown origin) at 1 uM relative to control
[21] = Half life in rat liver microsomes; type: ADME, microsome
[22] = target: Tyrosine-protein kinase ITK/TSK (Homo sapiens) (UniProt Q08881); test: Inhibition of ITK (unknown origin) at 1 uM relative to control
[23] = target: Tyrosine-protein kinase JAK2 (Homo sapiens) (UniProt O60674); test: Inhibition of JAK2 (unknown origin) at 1 uM relative to control
[24] = target: Inhibitor of nuclear factor kappa-B kinase subunit alpha (Homo sapiens) (UniProt O15111); test: Inhibition of CHUK (unknown origin) at 1 uM relative to control
NCI-H1975 [25] = test: In vivo anti tumor activity against human NCI-H1975 cells xenografted in nude C.B-17 SCID mouse model assessed as relative tumor volume at 20 mg/kg, ig for 18 days measured twice a week relative to control; type: functional
How it was run: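 C.B-17 SCID mice received s.c. inoculation of 5 × 10^6 H1975 cells. At 100-150 mm3 they were randomized (n = 9 per group) and dosed intragastrically once daily for 18 days, with PBS as the control. Tumors were measured by caliper twice weekly, with V = length × width²/2. RTV = V/V0, and T/C% = treated mean RTV / control mean RTV × 100.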

[26] = Half life in dog liver microsomes; type: ADME, Canis lupus familiaris, microsome
[27] = target: cGMP-dependent protein kinase 1 (Homo sapiens) (UniProt Q13976); test: Inhibition of PRKG1 (unknown origin) at 1 uM relative to control
[28] = target: Receptor tyrosine-protein kinase erbB-4 (Homo sapiens) (UniProt Q15303); test: Inhibition of ERBB4 (HER4) (unknown origin) at 1 uM relative to control
[29] = target: Mitogen-activated protein kinase kinase kinase 9 (Homo sapiens) (UniProt P80192); test: Inhibition of MAP3K9 (unknown origin) at 1 uM relative to control
[30] = Half life in monkey liver microsomes; type: ADME, Macaca mulatta, microsome; settings: rhesus monkey
[31] = target: Proto-oncogene tyrosine-protein kinase ROS (Homo sapiens) (UniProt P08922); test: Inhibition of ROS1 (unknown origin) at 1 uM relative to control
[32] = target: Epidermal growth factor receptor (Homo sapiens, UniProt P00533); test: Inhibition of human recombinant cytoplasmic GST-tagged EGFR (668 to 1210 residues) expressed in baculovirus using TK-substrate-biotin preincubated for 15 mins followed by substrate addition measured after 60 mins by FRET-based Z'-Lyte assay; settings: read-out: IC50
[33] = AUC (0 to infinity) in Sprague-Dawley rat at 1 mg/kg, iv by LC-MS/MS analysis; type: ADME, organism-based; design: dose 1 mg/kg, time infinity, route intravenous; settings: in vivo
[34] = Clearance in Sprague-Dawley rat at 1 mg/kg, iv after 24 hrs by LC-MS/MS analysis; type: ADME, organism-based; settings: in vivo; how it was run: as §1

Chain of Mitogen-activated protein kinase kinase kinase 9 (Homo sapiens) (P80192 whole entry, looked up): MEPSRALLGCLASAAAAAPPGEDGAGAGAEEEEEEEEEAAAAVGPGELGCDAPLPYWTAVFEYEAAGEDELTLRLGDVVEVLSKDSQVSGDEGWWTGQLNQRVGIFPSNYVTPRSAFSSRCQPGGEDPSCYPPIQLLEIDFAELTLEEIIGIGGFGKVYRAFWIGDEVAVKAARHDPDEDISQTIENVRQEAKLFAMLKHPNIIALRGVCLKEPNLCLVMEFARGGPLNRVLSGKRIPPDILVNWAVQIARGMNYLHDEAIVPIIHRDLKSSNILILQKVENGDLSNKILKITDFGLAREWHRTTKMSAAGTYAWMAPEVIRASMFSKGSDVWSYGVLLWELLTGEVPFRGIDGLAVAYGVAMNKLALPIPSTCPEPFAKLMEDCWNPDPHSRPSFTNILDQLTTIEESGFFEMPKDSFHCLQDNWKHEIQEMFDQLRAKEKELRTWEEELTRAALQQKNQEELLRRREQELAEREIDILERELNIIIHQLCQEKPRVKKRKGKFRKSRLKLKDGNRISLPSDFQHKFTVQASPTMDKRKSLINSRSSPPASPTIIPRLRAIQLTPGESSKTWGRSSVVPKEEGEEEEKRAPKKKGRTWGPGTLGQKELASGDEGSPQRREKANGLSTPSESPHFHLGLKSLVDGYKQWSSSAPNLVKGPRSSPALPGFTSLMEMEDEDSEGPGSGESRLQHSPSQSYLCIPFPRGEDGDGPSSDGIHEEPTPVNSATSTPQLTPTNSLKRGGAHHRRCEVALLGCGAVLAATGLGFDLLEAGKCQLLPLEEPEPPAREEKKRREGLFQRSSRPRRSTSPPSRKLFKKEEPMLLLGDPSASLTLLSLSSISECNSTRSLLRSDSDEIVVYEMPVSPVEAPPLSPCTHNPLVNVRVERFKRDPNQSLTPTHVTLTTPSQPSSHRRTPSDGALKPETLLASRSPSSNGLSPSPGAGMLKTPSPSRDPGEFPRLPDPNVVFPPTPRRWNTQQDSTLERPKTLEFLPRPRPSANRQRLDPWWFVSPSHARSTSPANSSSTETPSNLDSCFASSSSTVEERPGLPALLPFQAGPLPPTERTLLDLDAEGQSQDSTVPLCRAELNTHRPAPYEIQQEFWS
Chain of Calcium/calmodulin-dependent protein kinase type II subunit beta (Homo sapiens) (Q13554 whole entry): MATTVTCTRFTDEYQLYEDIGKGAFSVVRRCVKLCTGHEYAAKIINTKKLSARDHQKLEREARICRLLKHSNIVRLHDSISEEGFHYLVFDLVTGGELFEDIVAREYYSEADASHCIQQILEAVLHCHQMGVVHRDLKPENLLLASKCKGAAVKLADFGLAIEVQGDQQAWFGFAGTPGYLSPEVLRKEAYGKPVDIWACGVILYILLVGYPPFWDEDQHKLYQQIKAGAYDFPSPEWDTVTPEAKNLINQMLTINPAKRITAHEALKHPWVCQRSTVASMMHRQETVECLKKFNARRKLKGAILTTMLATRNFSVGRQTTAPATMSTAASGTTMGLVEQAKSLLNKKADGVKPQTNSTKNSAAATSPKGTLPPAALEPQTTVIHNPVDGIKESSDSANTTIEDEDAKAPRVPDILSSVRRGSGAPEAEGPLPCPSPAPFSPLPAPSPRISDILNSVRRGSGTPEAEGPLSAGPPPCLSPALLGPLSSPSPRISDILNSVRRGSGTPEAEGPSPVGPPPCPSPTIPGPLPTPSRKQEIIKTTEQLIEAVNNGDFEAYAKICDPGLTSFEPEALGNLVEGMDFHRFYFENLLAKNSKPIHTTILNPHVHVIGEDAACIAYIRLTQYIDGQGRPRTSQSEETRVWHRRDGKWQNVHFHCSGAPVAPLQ
Chain of Insulin-like growth factor 1 receptor (Homo sapiens) (P08069 31-736 limits assumed): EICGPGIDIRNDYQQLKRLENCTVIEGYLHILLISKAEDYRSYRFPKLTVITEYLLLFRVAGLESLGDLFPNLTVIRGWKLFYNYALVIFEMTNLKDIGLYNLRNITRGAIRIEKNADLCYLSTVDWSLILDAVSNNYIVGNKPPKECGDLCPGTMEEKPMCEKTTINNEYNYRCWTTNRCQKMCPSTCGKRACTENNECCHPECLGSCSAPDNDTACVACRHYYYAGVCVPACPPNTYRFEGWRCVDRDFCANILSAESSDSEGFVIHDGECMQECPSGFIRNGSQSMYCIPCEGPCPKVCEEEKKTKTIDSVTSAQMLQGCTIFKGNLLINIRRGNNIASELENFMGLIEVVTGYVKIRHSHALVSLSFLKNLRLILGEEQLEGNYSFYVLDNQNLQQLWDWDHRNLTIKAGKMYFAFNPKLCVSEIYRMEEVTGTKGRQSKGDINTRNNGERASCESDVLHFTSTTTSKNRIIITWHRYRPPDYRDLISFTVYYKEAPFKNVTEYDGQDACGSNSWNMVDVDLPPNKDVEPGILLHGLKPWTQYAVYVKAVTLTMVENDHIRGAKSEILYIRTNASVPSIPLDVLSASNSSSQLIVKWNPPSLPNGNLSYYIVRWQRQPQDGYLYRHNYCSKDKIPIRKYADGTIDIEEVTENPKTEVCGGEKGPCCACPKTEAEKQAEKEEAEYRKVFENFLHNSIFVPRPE
Chain of Insulin-like growth factor 1 receptor (Homo sapiens) (P08069 741-1367 limits assumed): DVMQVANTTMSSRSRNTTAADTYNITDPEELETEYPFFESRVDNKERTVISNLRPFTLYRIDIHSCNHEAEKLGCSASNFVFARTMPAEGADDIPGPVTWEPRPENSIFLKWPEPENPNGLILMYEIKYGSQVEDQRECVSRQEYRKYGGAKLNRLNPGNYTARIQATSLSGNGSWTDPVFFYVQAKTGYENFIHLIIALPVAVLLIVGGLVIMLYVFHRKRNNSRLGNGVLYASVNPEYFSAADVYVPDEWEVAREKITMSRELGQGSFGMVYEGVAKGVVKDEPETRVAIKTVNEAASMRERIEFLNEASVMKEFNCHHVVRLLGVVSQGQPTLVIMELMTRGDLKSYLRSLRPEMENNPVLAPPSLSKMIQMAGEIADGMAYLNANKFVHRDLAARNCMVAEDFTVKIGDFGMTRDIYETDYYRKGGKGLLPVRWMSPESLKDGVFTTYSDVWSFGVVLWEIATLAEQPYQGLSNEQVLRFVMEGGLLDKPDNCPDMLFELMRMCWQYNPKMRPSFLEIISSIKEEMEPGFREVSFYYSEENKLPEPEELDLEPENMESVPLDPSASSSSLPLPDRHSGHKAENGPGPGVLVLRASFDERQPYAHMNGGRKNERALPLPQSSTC
Chain of Activated CDC42 kinase 1 (Homo sapiens) (Q07912 whole entry, looked up): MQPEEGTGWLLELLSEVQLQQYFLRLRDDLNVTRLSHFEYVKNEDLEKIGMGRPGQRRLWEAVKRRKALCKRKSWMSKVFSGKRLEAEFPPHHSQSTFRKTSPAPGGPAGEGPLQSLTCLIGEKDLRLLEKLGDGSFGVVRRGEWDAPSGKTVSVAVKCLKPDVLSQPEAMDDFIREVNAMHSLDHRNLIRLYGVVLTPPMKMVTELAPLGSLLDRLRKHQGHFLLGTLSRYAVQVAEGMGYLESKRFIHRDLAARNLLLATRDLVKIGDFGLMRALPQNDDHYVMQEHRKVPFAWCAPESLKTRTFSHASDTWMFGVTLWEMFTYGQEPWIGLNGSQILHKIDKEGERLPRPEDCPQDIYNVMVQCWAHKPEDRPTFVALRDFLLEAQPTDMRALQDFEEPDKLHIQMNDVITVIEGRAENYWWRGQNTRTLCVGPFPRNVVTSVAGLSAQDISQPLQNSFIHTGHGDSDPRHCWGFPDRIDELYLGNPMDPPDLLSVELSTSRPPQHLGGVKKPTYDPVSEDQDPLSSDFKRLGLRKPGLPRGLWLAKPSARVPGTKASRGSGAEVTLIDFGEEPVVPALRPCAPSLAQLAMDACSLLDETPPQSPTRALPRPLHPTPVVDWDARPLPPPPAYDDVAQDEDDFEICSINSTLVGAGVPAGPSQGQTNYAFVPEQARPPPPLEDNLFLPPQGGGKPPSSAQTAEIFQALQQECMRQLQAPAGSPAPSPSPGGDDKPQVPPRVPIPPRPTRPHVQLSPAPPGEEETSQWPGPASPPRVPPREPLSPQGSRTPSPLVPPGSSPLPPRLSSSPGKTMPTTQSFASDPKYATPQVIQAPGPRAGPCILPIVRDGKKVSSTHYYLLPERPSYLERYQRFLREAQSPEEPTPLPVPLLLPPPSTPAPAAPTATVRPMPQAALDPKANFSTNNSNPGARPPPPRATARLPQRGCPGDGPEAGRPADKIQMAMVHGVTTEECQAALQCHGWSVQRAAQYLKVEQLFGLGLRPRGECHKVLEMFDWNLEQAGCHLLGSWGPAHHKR
Chain of Casein kinase I isoform alpha (Homo sapiens) (P48729 2-337 limits assumed): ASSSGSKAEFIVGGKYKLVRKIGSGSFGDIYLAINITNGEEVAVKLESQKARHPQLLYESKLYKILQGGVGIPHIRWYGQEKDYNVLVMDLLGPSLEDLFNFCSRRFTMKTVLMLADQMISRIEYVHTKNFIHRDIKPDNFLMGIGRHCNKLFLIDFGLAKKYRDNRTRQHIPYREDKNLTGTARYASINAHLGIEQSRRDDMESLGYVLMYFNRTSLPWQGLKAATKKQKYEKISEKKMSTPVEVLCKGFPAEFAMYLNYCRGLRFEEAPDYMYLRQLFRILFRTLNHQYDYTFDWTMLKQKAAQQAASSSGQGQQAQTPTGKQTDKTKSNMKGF
Chain of Tyrosine-protein kinase TXK (Homo sapiens) (P42681 whole entry): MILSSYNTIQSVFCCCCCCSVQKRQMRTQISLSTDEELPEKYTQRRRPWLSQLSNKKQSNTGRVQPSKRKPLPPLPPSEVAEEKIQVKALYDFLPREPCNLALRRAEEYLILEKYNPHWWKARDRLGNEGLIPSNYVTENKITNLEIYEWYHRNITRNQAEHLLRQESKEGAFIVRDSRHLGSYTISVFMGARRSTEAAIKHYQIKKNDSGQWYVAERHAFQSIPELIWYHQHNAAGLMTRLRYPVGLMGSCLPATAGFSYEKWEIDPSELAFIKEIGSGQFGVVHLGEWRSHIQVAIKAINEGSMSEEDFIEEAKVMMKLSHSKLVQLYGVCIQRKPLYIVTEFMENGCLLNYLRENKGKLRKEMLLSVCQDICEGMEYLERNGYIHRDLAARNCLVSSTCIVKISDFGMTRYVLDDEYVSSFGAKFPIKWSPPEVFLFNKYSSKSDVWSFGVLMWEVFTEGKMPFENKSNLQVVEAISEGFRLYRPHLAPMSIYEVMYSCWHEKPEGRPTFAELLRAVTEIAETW

**Q.** Which inhibition [1] does the source give for `C=CC(=O)Nc1cc(Nc2nccc(-c3cn4c5c(cccc35)CCC4)n2)c(OC)cc1N(C)CCN(C)C` here?
**A.** 14%

**Q.** And the inhibition [2]?
**A.** 21%

**Q.** And the CLint scaled [3]?
**A.** 63.4 mL/min/kg

**Q.** What about the Activity (Mus musculus) of the same compound?
**A.** Non-Toxic

**Q.** What about the inhibition [4] of the same compound?
**A.** 0%

**Q.** And the inhibition [5]?
**A.** 7%

**Q.** And the inhibition [6]?
**A.** 88%

**Q.** And the inhibition [7]?
**A.** 4%

**Q.** What about the inhibition [8] of the same compound?
**A.** 75%

**Q.** What about the CLint scaled [9] of the same compound?
**A.** 54 mL/min/kg

**Q.** And the inhibition [10]?
**A.** 2%

**Q.** What about the inhibition [11] of the same compound?
**A.** -4%

**Q.** What about the inhibition [12] of the same compound?
**A.** 48%

**Q.** What about the inhibition [13] of the same compound?
**A.** 56%

**Q.** And the inhibition [14]?
**A.** 9%

**Q.** And the Tmax [15]?
**A.** 3.3 h

**Q.** What about the inhibition [16] of the same compound?
**A.** -2%

**Q.** And the inhibition [17]?
**A.** 5%

**Q.** What about the inhibition [18] of the same compound?
**A.** 42%

**Q.** What about the Activity (NCI-H1975 [19]) of the same compound?
**A.** 113.52 mm3

**Q.** And the inhibition [20]?
**A.** 1%

**Q.** What about the half-life [21] of the same compound?
**A.** 46.2 min

**Q.** What about the inhibition [22] of the same compound?
**A.** 66%

**Q.** What about the inhibition [23] of the same compound?
**A.** -6%

**Q.** What about the inhibition [24] of the same compound?
**A.** 14%

**Q.** And the T/C (NCI-H1975 [25])?
**A.** 12.1%

**Q.** And the half-life [26]?
**A.** 31.5 min

**Q.** What about the inhibition [27] of the same compound?
**A.** 5%

**Q.** And the inhibition [28]?
**A.** 78%

**Q.** And the inhibition [29]?
**A.** 87%

**Q.** What about the half-life [30] of the same compound?
**A.** 28.9 min

**Q.** And the inhibition [31]?
**A.** 94%

**Q.** And the pIC50 [32]?
**A.** 7.67

**Q.** What about the AUC(0-inf) [33] of the same compound?
**A.** 194 ng·h/mL

**Q.** What about the clearance [34] of the same compound?
**A.** 86.2 mL/min/kg
